Data on 25 compounds can be found in ChEMBL document CHEMBL1121388, “Analgesic narcotic antagonists. 2. 8-Alkymorphinan-6-ones” (J Med Chem, 1980).

Activity calls are given as the source filed them. The calls are words filed in the database; no cut-off is given here. Bounds are passed on as bounds.

Experiment [1] concerns Mus musculus. Description: The effective dose was measured by using mouse writhing assay after the compound administered subcutaneously. It is filed as functional. Particulars: sc. The essentials:
(§1)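 Analgesia in the mouse writhing test induced by acetic acid, with compound given subcutaneously. Salts were dissolved in distilled H₂O; free bases were dissolved by dropwise 1 N HCl and then diluted.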
On the technique in general: Writhing tests count abdominal constrictions after an irritant is injected.

Experiment [2] relates to Rattus norvegicus. The experiment is described as follows: The effective dose was measured by using rat tail flick assay after the compound administered intraperitoneally. Conditions: ip. The class given is functional. On the technique in general: Hot-plate and tail-flick tests time the reaction to a heat stimulus.
In experiment [3] the test system is Rattus norvegicus. The experiment is described as follows: The Effective dose was measured by using rat tail flick assay after the compound administered intraperitoneally at a dose of 25 umol/kg; IA means inactive at the given dose. The class given is functional, organism-based.
Experiment [4] has as its system Rattus norvegicus. Description: Effective dose was measured by using rat tail flick assay after subcutaneous administration. It is filed as functional. Conditions: sc. The essentials:
(§2)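 Agonist activity in the rat heat-stimulus tail-flick test. Drug was given subcutaneously and rats were tested 20 min after dosing. Salts were dissolved in distilled H₂O; free bases were dissolved with dropwise 1 N HCl and then diluted. ED₅₀ or inactivity/lethality recorded at the dose indicated.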

Experiment [5] has as its system Mus musculus. The experiment is described as follows: The Effective dose was measured by using mouse writhing assay after the compound administered subcutaneously; IA means inactive. The class given is functional, organism-based. The essentials:
as §1

The test system of experiment [6] is Mus musculus. Description: The Effective dose was measured by using mouse writhing assay after the compound administered subcutaneously at a dose of 25 umol/kg; IA means inactive at the given dose. It is filed as functional, organism-based. The essentials: as §1
For experiment [7], the species on record is Rattus norvegicus. Description: Ratio of agonist to that of antagonist activity. The class given is functional.
For experiment [8], the system named is Mus musculus. Description: The Effective dose was measured by using mouse writhing assay after the compound administered subcutaneously at a dose 27umol/kg; IA means inactive at the given dose. The class given is functional, organism-based. In a few lines:
as §1

In experiment [9] the test system is Rattus norvegicus. The experiment is described as follows: The Effective dose was measured by using rat tail flick assay after the compound administered subcutaneously at a dose 27umol/kg; IA means inactive at the given dose. The class given is functional, organism-based. In a few lines: as §2
Experiment [10] relates to Mus musculus. The experiment is described as follows: The Effective dose was measured by using mouse writhing assay after the compound administered subcutaneously at a dose of 22 umol/kg; IA means inactive at the given dose. The class given is functional, organism-based. In a few lines:
as §1

With `CCC[C@@H]1CC(=O)CC23CCN(CC4CCC4)C(Cc4ccc(O)cc42)[C@@H]13` (stereo not given in full), the ED50 (in general, the midpoint of the dose-response relation) in the experiment with Mus musculus [1] was above 24 µmol/kg; in the experiment with Rattus norvegicus [2] it was 4.5 µmol/kg.

Regarding `O=C1CC[C@@H]2C3Cc4ccc(O)cc4C2(CCN3CC2CCC2)C1` (stereo not given in full), the ED50 was determined as 2.6 µmol/kg with Mus musculus [1] and 13.8 µmol/kg in the experiment with Rattus norvegicus [2].

Take `O=C1CC[C@H]2C3Cc4ccc(O)cc4C2(CCN3CC2CCC2)C1` (stereo not given in full): the 50% effect level in the experiment on Mus musculus [1] (ED50) was put at a dose of 0.047 µmol/kg. In the experiment on Rattus norvegicus [3], the ED50 entry is “inactive”.

As for `COc1ccc2c(c1)C13CCN(C)C(C2)[C@@H]1[C@@H](C)CC(=O)C3` (stereo not given in full), the ED50 in the experiment on Mus musculus [1] was found to be 1.34 µmol/kg; in the experiment on Rattus norvegicus [4], 3.57 µmol/kg.

Take `C[C@@H]1CC(=O)CC23CCN(C)C(Cc4ccc(O)cc42)[C@@H]13` (stereo not given in full): the ED50 stood at 1.18 µmol/kg in the experiment with Mus musculus [1] and 0.93 µmol/kg in the experiment with Rattus norvegicus [4].

As to `COc1ccc2c3c1O[C@H]1[C@@H](O)C=C[C@H]4[C@@H](C2)N(C)CC[C@@]341` [CODEINE], the values for the ED50 in the experiment with Mus musculus [1] and in the experiment on Rattus norvegicus [4] were 10.3 µmol/kg and 75 µmol/kg, respectively.

In the case of `C[C@H]1CC(=O)CC23CCN(C)C(Cc4ccc(O)cc42)[C@H]13` (stereo not given in full), the ED50 was 2.55 µmol/kg in the experiment with Mus musculus [1] and above 30 µmol/kg in the experiment on Rattus norvegicus [4].

With `CCC[C@H]1CC(=O)CC23CCN(C)C(Cc4ccc(OC)cc42)[C@H]13` (stereo not given in full), the ED50 was 15.4 µmol/kg in the experiment on Mus musculus [1] and above 28 µmol/kg in the experiment on Rattus norvegicus [4].

Take `C=CCN1CC[C@]23c4c5ccc(O)c4O[C@H]2C(=O)CC[C@@]3(O)[C@H]1C5` [NALOXONE]: the ED50 result with Mus musculus [5] was “inactive”.

Regarding `CC[C@@H]1CC(=O)CC23CCN(CC4CC4)C(Cc4ccc(O)cc42)[C@@H]13` (stereo not given in full), in the experiment with Mus musculus [6], the ED50 entry is “inactive”. Moreover, the median effective dose (ED50) in the experiment on Rattus norvegicus [2] stood at 0.88 µmol/kg.

Turning to `CC[C@@H]1CC(=O)CC23CCN(C)C(Cc4ccc(O)cc42)[C@@H]13` (stereo not given in full), the results for the ED50 with Mus musculus [1] and with Rattus norvegicus [4] were 2.11 µmol/kg and 2.31 µmol/kg, respectively.

As for `COc1ccc2c3c1O[C@H]1C(=O)CC[C@H]4[C@@H](C2)N(C)CC[C@]314` [HYDROCODONE], the ED50 in the experiment with Rattus norvegicus [4] was 5.2 µmol/kg.

In the case of `CN1CCC23CC(=O)CC[C@@H]2C1Cc1ccc(O)cc13` (stereo not given in full), the results for the ED50 in the experiment with Mus musculus [1] and in the experiment with Rattus norvegicus [4] were 0.75 µmol/kg and 1.33 µmol/kg, respectively.

As to `C=CCN1CCC23CC(=O)CC(C)[C@H]2C1Cc1ccc(OC)cc13` (stereo not given in full), the ED50 in the experiment with Mus musculus [1] is 3.47 µmol/kg; in the experiment on Rattus norvegicus [2], above 24 µmol/kg.

As to `CC[C@@H]1CC(=O)CC23CCN(CC4CC4)C(Cc4ccc(OC)cc42)[C@@H]13` (stereo not given in full), the ED50 entry in the experiment with Mus musculus [6] is “inactive”. In the experiment with Rattus norvegicus [2], this compound yielded an ED50 of 1.64 µmol/kg.

For `COc1ccc2c(c1)C13CCN(C)C(C2)[C@@H]1CCC(=O)C3` (stereo not given in full), the figures for the ED50 in the experiment on Mus musculus [1] and with Rattus norvegicus [4] were 1.72 µmol/kg and 2.32 µmol/kg, respectively.

Consider `CC(C)=CCN1CC[C@]2(C)c3cc(O)ccc3C[C@H]1[C@H]2C` [(+)-PENTAZOCINE], for which the Ratio in the experiment listed under Rattus norvegicus [7] is 0.36.

For `C=CCN1CC[C@]23c4c5ccc(O)c4O[C@H]2[C@@H](O)C=C[C@H]3[C@H]1C5` [NALORPHINE], in the experiment listed under Rattus norvegicus [7], the Ratio is reported as 1.42.

Turning to `Oc1ccc2c(c1)[C@@]13CCCC[C@@]1(O)[C@@H](C2)N(CC1CCC1)CC3` [BUTORPHANOL], the ED50 with Mus musculus [1] was found to be 0.34 µmol/kg; in the experiment with Rattus norvegicus [2], 2 µmol/kg. The Ratio in the experiment listed under Rattus norvegicus [7] is given as 0.17.

On to `CCC[C@H]1CC(=O)CC23CCN(C)C(Cc4ccc(O)cc42)[C@H]13` (stereo not given in full), for which the ED50 entry with Mus musculus [8] and in the experiment on Rattus norvegicus [9] was “inactive” in each case.

As to `COc1ccc2c(c1)C13CCN(CC4CCC4)C(C2)[C@@H]1[C@@H](C)CC(=O)C3.Cl` (stereo not given in full), the ED50 turned out to be 1.38 µmol/kg in the experiment with Mus musculus [1] and 16.4 µmol/kg in the experiment on Rattus norvegicus [2]. Besides, in the experiment listed under Rattus norvegicus [7], the Ratio amounted to 0.08.

On to `CCC[C@H]1CC(=O)CC23CCN(CC4CC4)C(Cc4ccc(O)cc42)[C@H]13` (stereo not given in full), for which the ED50 result in the experiment with Mus musculus [6] is “inactive”. In the experiment on Rattus norvegicus [2], the ED50 came out at 24.3 µmol/kg.

As to `O=C1CC[C@H]2C3Cc4ccc(O)cc4C2(CCN3CC2CC2)C1` (stereo not given in full), the values for the ED50 with Mus musculus [1] and in the experiment on Rattus norvegicus [2] were 3.28 µmol/kg and 7.4 µmol/kg, respectively. In the experiment filed under Rattus norvegicus [7], the Ratio is given as 0.44.

For the compound `COc1ccc2c(c1)[C@]13CCN(CC4CC4)[C@H](C2)[C@@H]1[C@@H](C)CC(=O)C3`, the ED50 with Mus musculus [1] came out at 0.71 µmol/kg; with Rattus norvegicus [2], 4.27 µmol/kg. For the same compound, in the experiment filed under Rattus norvegicus [7], the Ratio came to 0.17.

Turning to `CCC[C@@H]1CC(=O)CC23CCN(CC4CC4)C(Cc4ccc(OC)cc42)[C@@H]13` (stereo not given in full), in the experiment on Mus musculus [10], the ED50 result is “inactive”. The ED50 in the experiment on Rattus norvegicus [2] was determined as 6.4 µmol/kg.
